# Screening data (PubChem BioAssay)
# T cell modulator: T cell immune modulation candidate. 2C CD8+ T cell-vesicle binding, flow cytometry; active compounds read low. response (vesicle binding), % at 7 µM. actives 0.068% (n = 330,000). AID 2052;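 active = response, share of CD8 T cells binding vesicles, and their 90th percentile fluorescence all below set limits, cut at about 80% in these data, passing the limit was not always enough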;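 note: values below 100% mean blocked vesicle binding to the CD8+ T cells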
#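 Read-out – percent CD8+ FL2 mean versus row control · System – murine 2C transgenic CD8+ T lymphocytes · Times – 1.5 h cell–vesicle binding at 37 °C, then 20 min icy labelling · Control set – naked vesicles low, QL9 vesicles with vehicle high · Detection – cytometric PE anti-B7-1 and Alexa647 anti-CD8 signals after 1% paraformaldehyde fixation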
# Yeast superoxide: yeast age-related superoxide inhibition as caloric restriction mimetic; S. cerevisiae aged cells, superoxide DHE fluorescence; active compounds read low; superoxide response (% of plate mean), % at 10 µM; actives 0.18% (n = 330,000);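 active = superoxide response under a set limit, about three screen SD below normal, cut at about 65% in these data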;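 note: yeast aged for seven days with compound at 30 °C before DHE staining; 100% = average MFI of all compound-treated wells on the plate with controls excluded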
# beta cell repl: inducers of beta-cell replication in MIN6 cells; proliferation, % at 10 µM; MIN6 cells proliferation, ATPlite luminescence, 48 h; cells starved in 0.2% serum; 100% = growth in 10% serum; actives 0.29% (n = 330,000);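 active = compounds whose signal lies at least 3.5 SD above the mean of all wells on their plate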;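 note: 0% = DMSO-treated cells in low-serum medium and 100% = 10% serum control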
# Rce1 inh: yeast Ras-converting enzyme inhibition. Q03530. yeast membranes, quenched prenylated peptide cleavage fluorescence. calls only. actives 0.27% (n = 290,000);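 active = fall in fluorescence gain of 50% or more versus controls, with final raw signal at or below 3038400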;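 note: plate controls were neutral control wells for no effect and wells lacking membranes for full effect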
# Target sequence (Q03530 whole entry, looked up): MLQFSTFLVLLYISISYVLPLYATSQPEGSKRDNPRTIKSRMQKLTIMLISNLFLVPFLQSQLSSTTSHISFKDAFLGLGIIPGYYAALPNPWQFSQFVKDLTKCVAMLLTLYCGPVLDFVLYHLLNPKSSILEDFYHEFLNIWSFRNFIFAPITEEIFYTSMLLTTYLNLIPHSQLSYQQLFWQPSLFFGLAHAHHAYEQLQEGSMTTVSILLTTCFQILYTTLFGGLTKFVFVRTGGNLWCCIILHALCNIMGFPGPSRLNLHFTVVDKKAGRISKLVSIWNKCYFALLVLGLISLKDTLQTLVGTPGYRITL
# V-ATPase pH: alters yeast V-ATPase proton transport; S. cerevisiae, pHLuorin cytosolic pH fluorescence; response, % at 10 µM; actives 0.37% (n = 350,000); AID 504577; in the data active = response mostly above about 7.3%, no sharp cut-off; inactive = mostly below about 5.4%; note: actives read high
# KLK7 zymogen act: proKLK7 (human) activation, primary screen | P49862 | purified proKLK7, EDANS-DABCYL substrate fluorescence; 100% is mature enzyme control, 0% vehicle | activation, % at 7 µM | AID 652039 | actives 0.9% (n = 370,000);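 active = activation above the mean of all tested compounds plus 3 SD, computed per campaign excluding outliers beyond control limits, cut at about 13% in these data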
# Target sequence (P49862 whole entry, looked up): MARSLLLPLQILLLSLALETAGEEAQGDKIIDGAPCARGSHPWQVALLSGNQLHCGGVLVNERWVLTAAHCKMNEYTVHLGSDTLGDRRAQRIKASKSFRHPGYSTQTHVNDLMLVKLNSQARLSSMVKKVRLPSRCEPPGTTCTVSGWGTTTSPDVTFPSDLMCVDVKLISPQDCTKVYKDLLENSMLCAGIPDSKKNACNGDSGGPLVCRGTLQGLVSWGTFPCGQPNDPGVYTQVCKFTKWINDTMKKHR
# CR mimetic CP: confirmation of caloric restriction mimetics inhibiting yeast age-related superoxide; shares compounds with Yeast superoxide; S. cerevisiae aging, superoxide DHE fluorescence; active compounds read low; superoxide response (% of plate), % at 10 µM; actives 1% (n = 850);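 active = superoxide signal below 65% of the plate average of sample wells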;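 note: cells aged with compound for 7 days at 30 degrees C before staining; 100% equals mean DHE fluorescence of all compound wells on the plate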
# DHE counter: counter-screen for compounds affecting DHE oxidation and fluorescence in yeast | 850 tested, under 10 active | shares compounds with Yeast superoxide | fluorescence response, % at 10 µM | AID 435000 | S. cerevisiae BY4741, flow cytometry; active compounds read low;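 active = fluorescence response below 15%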;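 note: percent of the mean fluorescence averaged over all compound wells on the plate; lower means stronger quenching of DHE signal or ROS scavenging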
# The depositor's hits bear a star; i = inactive; . = no result shown. In the library only some 1.9% were active in any assay of this set; here they are far more common.
SMILES,T cell modulator,Yeast superoxide,beta cell repl,Rce1 inh,V-ATPase pH,KLK7 zymogen act,CR mimetic CP,DHE counter
Cc1cc(C(=O)COc2cccnc2[N+](=O)[O-])c(C)n1-c1ccccc1,296,58*,-5,i,-3,0,123,129
CCOc1cc(S(=O)(=O)N2CCCC2)c(C)cc1C,263,99,2,i,2,0,104,104
CCc1c(C)nc2c(-c3ccccc3)c(-c3ccccc3)[nH]n2c1=O,204,95,-5,i,-2,-4,96,93
COc1cc2c(cc1OC)-c1cc(Nc3ccc(N(C)C)cc3)nc(=O)n1CC2,422,100,0,i,5,8,.,.
COc1cc(C)c(S(=O)(=O)N2CCCC2)cc1C,310,59*,-3,i,-2,0,80,92
CCCNC(=S)NC1CC2CCCC(C1)N2Cc1ccc(F)cc1 (configuration not stated),346,102,-4,i,2,0,.,.
Cc1cccc(-c2cc3nc(-c4ccccc4)cc(=O)n3[nH]2)c1,188,96,-6,i,0,-25,117,112
Cc1ccc(/C=N/N=C/c2ccc(C)s2)s1,512,99,0,i,1,-1,.,.
CC12CCC(/C(=C/NNc3ccc([N+](=O)[O-])cc3[N+](=O)[O-])C1=O)C2(C)C (configuration not stated),.,.,.,.,3,0,.,.
CN(C)S(=O)(=O)c1ccc(C(=O)OCn2nnc3ccccc3c2=O)cc1,195,65*,0,i,-2,0,103,91
Cn1c2ccccc2c(=O)c2c(=O)n(C3CCCCC3)c(-c3cccs3)nc21,360,65*,-6,i,0,0,110,98
C=CCOc1ccccc1CN1CCC(Oc2ccc(C(=O)N3CCCC3)cc2)CC1,228,65*,-1,i,-5,1,117,111
CCSc1ncc(Cl)c(C(=O)Nc2ccccc2)n1,178,100,0,i,0,0,107,90
C/C(=N\NC(=O)c1cc(-c2ccccc2C)nc2ccccc12)c1cccnc1,354,109,-3,i,1,0,.,.
CCOC(=O)C(=O)Cc1cccnn1,.,.,.,.,2,2,.,.
COc1ccccc1CCC(=O)Nc1ccc2c(c1)c(=O)n(C)n2Cc1ccc(F)cc1,.,.,.,.,.,3,.,.
Cc1cccc(NC(=O)CSc2cc(C)c(C#N)c3nc4ccccc4n23)c1,185,97,-6,i,-2,0,.,.
CC(c1ccco1)N(C(=O)c1ccccc1NS(=O)(=O)c1ccc(Cl)c([N+](=O)[O-])c1)c1ccccn1 (configuration not stated),265,65*,0,i,0,0,97,88
CCCc1c(NC(=O)Nc2ccc(F)cc2)cnn1-c1ccccc1,249,61*,-1,i,-3,0,120,108
O=C(CN1CCN(c2ccccn2)CC1)Nc1ccc(F)cc1F,6,90,-1,i,1,-1,91,100
Cc1nn(C)c(C)c1S(=O)(=O)N(CC(=O)Nc1nccs1)c1ccc(C(C)C)cc1,277,105,-1,i,1,0,.,.
COC(=O)C1=CC(=O)N2CCN=C2S1,.,.,.,.,.,-6,.,.
Cc1ccc(F)cc1NC(=O)CN1CCN(c2ccccn2)CC1,482,97,-3,i,5,0,106,89
CCOc1ccc(S(=O)(=O)N2CCCC2)cc1,325,112,-3,i,-3,0,110,109
O=S(=O)(Nc1cc(S(=O)(=O)N2CCOCC2)ccc1NCC1CCCO1)c1ccccc1 (configuration not stated),422,95,4,.,-3,0,.,.
SMILES,T cell modulator,Yeast superoxide,beta cell repl,Rce1 inh,V-ATPase pH,KLK7 zymogen act,CR mimetic CP,DHE counter
O=S(=O)(c1ccc(Cl)cc1)c1ccccn1,159,101,0,i,-7,0,.,.
O=C(CCN=C1NS(=O)(=O)c2ccccc21)OCc1ccccc1,267,112,-6,i,-2,0,.,.
Cn1c(SC2CCCC2)nnc1-c1ccco1,.,.,.,.,.,-1,.,.
CC(C)CCC(CCNCc1ccccn1)c1ccc(Cl)cc1 (configuration not stated),63,48*,-5,i,-2,0,107,109
CCOc1ccc(NS(=O)(=O)c2ccc(N)cc2)cc1,233,101,0,i,-3,0,98,90
COc1ccc(/C(C#N)=C/c2ccccn2)cc1,163,58*,-5,i,2,5,122,109
C[C@]12CCC3C(CC[C@H]4CCCC[C@]34C)C1CC[C@@]2(O)CNCCO (some centres not stated),370,111,-7,i,-2,0,91,95
C[C@H]1[C@@H]2C[C@@]3(O[C@H](c4ccccn4)N=C3C[C@@H]1c1ccccc1)N(Cc1ccncc1)C2=O,.,.,.,.,.,0,.,.
COc1ccc(-c2nnc(-c3ccc(N)cc3)o2)cc1,408,90,-5,i,2,3,.,.
CCOC(=O)C1CCCN(S(=O)(=O)c2ccc3c4c(cccc24)C(=O)N3CC)C1 (configuration not stated),207,92,-4,.,-1,-17,.,.
Cc1cc(=O)c2c(ccc3c(=O)cc(C)[nH]c32)[nH]1,.,.,.,.,.,2,.,.
CCCCCCCCn1cc(C(C)=O)c(=O)[nH]c1=O,123,105,-2,i,-1,0,.,.
CC(C)[C@H](NC(=O)c1ccc([N+](=O)[O-])cc1Cl)C(=O)N1CCN(C/C=C/c2ccccc2)CC1,530,107,-6,.,1,0,.,.
O=C(NCc1ccc(Cl)cc1)C1CCCN(c2cnccn2)C1 (configuration not stated),210,65*,-2,i,-4,0,112,112
Cc1ccc(S(=O)(=O)N(C)c2ccc(N)cc2)cc1,813,92,1,i,-3,0,107,104
CCOc1ccc2nc(NCCCNS(=O)(=O)c3ccccc3)c(C#N)cc2c1,414,65*,0,i,-3,6,100,92
Cc1nn(-c2ccc(F)cc2)c2nc(N)c(C#N)c(-c3ccc(O)c(O)c3)c12,161,100,-7,i,-4,-1,.,.
CCN(CC)S(=O)(=O)c1ccc(N2CCOCC2)c(NC(=O)c2cccc3ccccc23)c1,308,93,-2,i,-1,0,.,.
Cc1ccc(S(=O)(=O)N2CCN=C2SCc2ccccc2)cc1,241,63*,0,i,0,-1,99,100
Cc1nnc(SC/C=C/c2ccccc2)n(N)c1=O,266,69,-1,i,4,0,.,.
